Source: ChEMBL document CHEMBL4411272, “Design, synthesis and biological evaluation of AZD9291 derivatives as selective and potent EGFRL858R/T790M inhibitors” (Eur J Med Chem, 2019)

Experiments:
[1] = biological target: Epidermal growth factor receptor (Homo sapiens, UniProt P00533); assay: Inhibition of wild-type EGFR (unknown origin) using substrate-biotin by ELISA-based mobility shift assay
NCI-H1975 = assay: Antiproliferative activity against human NCI-H1975 cells after 72 hrs by MTT assay; format: functional, cell-based; conditions: NCI-H1975, 72 h
How it was run: (§1)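 MTT assay; cells grown as monolayers in DMEM or RPMI1640 with 10% FBS at 37 °C, 5% CO2 for 24 h, then compound added for 72 h. MTT at 5 μg/mL for 4 h at 37 °C, formazan dissolved in DMSO, absorbance read at 492 nm with 630 nm reference. Each compound tested three times per line; IC50 from averaged determinations.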

Homo sapiens = species: Homo sapiens; assay: Selectivity ratio of IC50 for wild-type EGFR (unknown origin) to IC50 for EGFR T790M/L858R double mutant (unknown origin)
A549 = assay: Antiproliferative activity against human A549 cells after 72 hrs by MTT assay; format: functional, cell-based; conditions: A549, 72 h; how it was run: as §1
[2] = biological target: Epidermal growth factor receptor (Homo sapiens, UniProt P00533, L858R/T790M); assay: Inhibition of EGFR T790M/L858R double mutant (unknown origin) using substrate-biotin by ELISA-based mobility shift assay
Epidermal growth factor receptor (Homo sapiens, UniProt P00533, L858R/T790M), sequence (P00533 25-1210 T790M/L858R limits assumed): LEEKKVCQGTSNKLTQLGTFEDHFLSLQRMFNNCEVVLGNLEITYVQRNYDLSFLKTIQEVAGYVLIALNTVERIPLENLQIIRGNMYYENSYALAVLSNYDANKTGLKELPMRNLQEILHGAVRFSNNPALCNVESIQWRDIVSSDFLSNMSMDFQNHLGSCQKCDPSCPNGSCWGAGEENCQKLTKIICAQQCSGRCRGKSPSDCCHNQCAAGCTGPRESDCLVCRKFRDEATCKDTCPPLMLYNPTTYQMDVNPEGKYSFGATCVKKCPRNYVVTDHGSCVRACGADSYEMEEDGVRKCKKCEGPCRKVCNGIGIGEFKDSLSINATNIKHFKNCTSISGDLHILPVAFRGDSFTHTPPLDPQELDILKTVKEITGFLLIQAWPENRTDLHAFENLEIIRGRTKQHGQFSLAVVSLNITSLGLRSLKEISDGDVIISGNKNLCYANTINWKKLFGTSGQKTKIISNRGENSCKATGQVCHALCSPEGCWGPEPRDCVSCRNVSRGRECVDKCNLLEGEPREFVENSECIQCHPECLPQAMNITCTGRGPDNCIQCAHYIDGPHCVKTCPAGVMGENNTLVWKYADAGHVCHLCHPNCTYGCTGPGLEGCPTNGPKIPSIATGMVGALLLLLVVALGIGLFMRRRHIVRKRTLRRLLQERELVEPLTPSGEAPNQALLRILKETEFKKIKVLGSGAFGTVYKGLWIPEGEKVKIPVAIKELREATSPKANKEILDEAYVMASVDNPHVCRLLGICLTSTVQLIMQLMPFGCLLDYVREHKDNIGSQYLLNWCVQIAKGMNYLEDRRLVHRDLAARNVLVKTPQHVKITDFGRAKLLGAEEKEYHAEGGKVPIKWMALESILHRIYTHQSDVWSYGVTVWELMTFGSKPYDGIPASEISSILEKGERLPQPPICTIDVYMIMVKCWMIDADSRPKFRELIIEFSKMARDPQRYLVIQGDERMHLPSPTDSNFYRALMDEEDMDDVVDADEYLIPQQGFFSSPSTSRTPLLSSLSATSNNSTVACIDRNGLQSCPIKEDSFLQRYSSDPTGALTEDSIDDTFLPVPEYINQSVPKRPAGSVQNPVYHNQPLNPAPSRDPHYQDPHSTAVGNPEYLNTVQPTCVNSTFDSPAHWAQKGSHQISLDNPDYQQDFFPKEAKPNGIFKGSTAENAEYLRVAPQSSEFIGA

HepG2 = assay: Antiproliferative activity against human HepG2 cells after 72 hrs by MTT assay; format: functional, cell-based; conditions: HepG2, 72 h
How it was run: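 MTT assay; cells grown as monolayers in DMEM or RPMI1640 with 10% FBS at 37 °C, 5% CO2 for 24 h, then compound added for 72 h. Each compound tested three times per line; IC50 from averaged determinations.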

Epidermal growth factor receptor (Homo sapiens, UniProt P00533), sequence (P00533 whole entry): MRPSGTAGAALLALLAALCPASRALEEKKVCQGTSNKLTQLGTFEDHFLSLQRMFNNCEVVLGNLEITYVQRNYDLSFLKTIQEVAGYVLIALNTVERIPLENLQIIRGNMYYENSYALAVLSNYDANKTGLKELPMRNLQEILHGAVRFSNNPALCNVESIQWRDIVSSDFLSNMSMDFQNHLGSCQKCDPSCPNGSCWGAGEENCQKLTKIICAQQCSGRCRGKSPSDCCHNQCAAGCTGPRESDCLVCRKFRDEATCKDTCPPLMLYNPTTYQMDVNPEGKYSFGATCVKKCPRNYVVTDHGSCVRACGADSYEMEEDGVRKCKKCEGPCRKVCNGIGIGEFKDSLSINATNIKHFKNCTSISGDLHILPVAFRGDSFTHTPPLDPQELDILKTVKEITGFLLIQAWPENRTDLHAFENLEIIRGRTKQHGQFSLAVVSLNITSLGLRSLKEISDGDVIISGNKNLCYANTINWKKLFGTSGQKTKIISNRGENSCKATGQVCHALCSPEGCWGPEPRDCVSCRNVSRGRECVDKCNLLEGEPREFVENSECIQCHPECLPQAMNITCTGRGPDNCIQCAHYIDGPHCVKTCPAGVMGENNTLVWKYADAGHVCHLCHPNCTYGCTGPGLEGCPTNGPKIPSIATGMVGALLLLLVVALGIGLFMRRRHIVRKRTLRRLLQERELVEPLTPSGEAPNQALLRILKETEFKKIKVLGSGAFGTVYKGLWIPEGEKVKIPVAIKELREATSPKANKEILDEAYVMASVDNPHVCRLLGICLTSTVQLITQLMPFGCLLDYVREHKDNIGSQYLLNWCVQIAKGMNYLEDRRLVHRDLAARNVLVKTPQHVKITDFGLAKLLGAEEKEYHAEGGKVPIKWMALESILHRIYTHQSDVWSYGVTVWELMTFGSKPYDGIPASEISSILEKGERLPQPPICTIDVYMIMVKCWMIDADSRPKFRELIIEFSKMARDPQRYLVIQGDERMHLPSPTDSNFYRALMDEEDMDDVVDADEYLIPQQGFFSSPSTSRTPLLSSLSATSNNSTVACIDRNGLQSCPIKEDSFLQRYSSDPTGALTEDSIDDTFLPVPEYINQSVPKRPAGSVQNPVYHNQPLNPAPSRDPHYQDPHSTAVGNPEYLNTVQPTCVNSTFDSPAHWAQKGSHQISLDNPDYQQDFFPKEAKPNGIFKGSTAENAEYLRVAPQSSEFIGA

| Structure (SMILES) | IC50 [1] | IC50 (NCI-H1975) | Ratio IC50 (Homo sapiens) | IC50 (A549) | IC50 [2] | IC50 (HepG2) |
| --- | --- | --- | --- | --- | --- | --- |
| C=CC(=O)Nc1cc(Nc2nc(C)cc(-c3cn(C)c4ccccc34)n2)c(OC)cc1N(C)CCN(C)C | 1340 nM | 4810 nM | 14.5 | 2910 nM | 93 nM | 12.6 µM |
| CC/C=C\C(=O)Nc1cc(Nc2nccc(-c3cn(C)c4ccc(F)cc34)n2)c(OC)cc1N(C)CCN(C)C | 684 nM | 2600 nM | 1.8 | 3600 nM | 388 nM | 5.29 µM |
| COc1cc(N(C)CCN(C)C)c(NC(=O)/C=C\C(C)C)cc1Nc1nc(C)cc(-c2cn(C)c3ccc(F)cc23)n1 | > 2000 nM | 8520 nM |  | 9080 nM | 892 nM | 14 µM |
| C=C(Cl)C(=O)Nc1cc(Nc2nc(C)cc(-c3cn(C)c4ccccc34)n2)c(OC)cc1N(C)CCN(C)C | 83 nM | 2230 nM | 8.3 | 1730 nM | 10 nM | 3.64 µM |
| COc1cc(N(C)CCN(C)C)c(NC(=O)C=C(C)C)cc1Nc1nccc(-c2cn(C)c3ccccc23)n1 | 1280 nM | 5610 nM | 6.1 | 4100 nM | 209 nM | 5.66 µM |
| C=CC(=O)Nc1cc(Nc2ncc(C#N)c(-c3cn(C)c4ccccc34)n2)c(OC)cc1N(C)CCN(C)C | 311 nM | 1190 nM | 12.4 | 308 nM | 25 nM | 0.768 µM |
| COc1cc(N(C)CCN(C)C)c(NC(=O)/C=C\C(C)C)cc1Nc1nccc(-c2cn(C)c3ccc(F)cc23)n1 | 977 nM | 7360 nM |  | 6140 nM | > 2000 nM | 3.92 µM |
| C=C(Cl)C(=O)Nc1cc(Nc2ncc(C#N)c(-c3cn(C)c4ccccc34)n2)c(OC)cc1N(C)CCN(C)C | 137 nM | 1620 nM | 6.9 | 133 nM | 20 nM | 0.115 µM |
| CC/C=C\C(=O)Nc1cc(Nc2ncc(C#N)c(-c3cn(C)c4ccc(F)cc34)n2)c(OC)cc1N(C)CCN(C)C | > 2000 nM | 10200 nM |  | 4720 nM | > 2000 nM | 5.88 µM |
| CC/C=C\C(=O)Nc1cc(Nc2nc(C)cc(-c3cn(C)c4ccc(F)cc34)n2)c(OC)cc1N(C)CCN(C)C | > 2000 nM | 10400 nM |  | 9150 nM | 998 nM | 11 µM |
| COc1cc(N(C)CCN(C)C)c(NC(=O)/C=C\C(C)C)cc1Nc1nccc(-c2cn(C)c3ccccc23)n1 | > 2000 nM | 1820 nM |  | 612 nM | 397 nM | 4.39 µM |
| CCC/C=C\C(=O)Nc1cc(Nc2nccc(-c3cn(C)c4ccc(F)cc34)n2)c(OC)cc1N(C)CCN(C)C | 12 nM | 2730 nM | 1.6 | 1030 nM | 7.5 nM | 3.4 µM |
| C=C(Cl)C(=O)Nc1cc(Nc2nccc(-c3cn(C)c4ccccc34)n2)c(OC)cc1N(C)CCN(C)C | 257 nM | 1290 nM | 7.8 | 7520 nM | 33 nM | 1.39 µM |
| CC/C=C\C(=O)Nc1cc(Nc2nccc(-c3cn(C)c4ccccc34)n2)c(OC)cc1N(C)CCN(C)C | 1280 nM | 3860 nM | 7.2 | 1530 nM | 177 nM | 6.67 µM |
| CC/C=C\C(=O)Nc1cc(Nc2ncc(C#N)c(-c3cn(C)c4ccccc34)n2)c(OC)cc1N(C)CCN(C)C | 387 nM | 1150 nM | 24.2 | 162 nM | 16 nM | 1.36 µM |
| CCC/C=C\C(=O)Nc1cc(Nc2nc(C)cc(-c3cn(C)c4ccc(F)cc34)n2)c(OC)cc1N(C)CCN(C)C | > 2000 nM | 12200 nM |  | 13300 nM | 923 nM | 12.1 µM |
| CC/C=C\C(=O)Nc1cc(Nc2nc(C)cc(-c3cn(C)c4ccccc34)n2)c(OC)cc1N(C)CCN(C)C | 1260 nM | 1990 nM | 69.7 | 1080 nM | 18 nM | 2.05 µM |
| CCC/C=C\C(=O)Nc1cc(Nc2ncc(C#N)c(-c3cn(C)c4ccc(F)cc34)n2)c(OC)cc1N(C)CCN(C)C | 1060 nM | 2420 nM | 5.3 | 741 nM | 201 nM | 2.01 µM |
| C/C=C\C(=O)Nc1cc(Nc2nccc(-c3cn(C)c4ccccc34)n2)c(OC)cc1N(C)CCN(C)C | 395 nM | 4540 nM | 7.6 | 660 nM | 52 nM | 6.93 µM |
| CCC/C=C\C(=O)Nc1cc(Nc2ncc(C#N)c(-c3cn(C)c4ccccc34)n2)c(OC)cc1N(C)CCN(C)C | 377 nM | 823 nM | 10.2 | 166 nM | 37 nM | 1.69 µM |
| COc1cc(N(C)CCN(C)C)c(NC(=O)/C=C\C(C)C)cc1Nc1nc(C)cc(-c2cn(C)c3ccccc23)n1 | > 2000 nM | 1230 nM |  | 1070 nM | 38 nM | 3.55 µM |
| C=CC(=O)Nc1cc(Nc2nc(C)cc(-c3cn(C)c4ccc(F)cc34)n2)c(OC)cc1N(C)CCN(C)C | 1090 nM | 3830 nM | 1.9 | 1490 nM | 591 nM | 4.28 µM |
| COc1cc(N(C)CCN(C)C)c(NC(=O)C(Cl)=C(Cl)Cl)cc1Nc1nccc(-c2cn(C)c3ccccc23)n1 | > 2000 nM | > 50000 nM |  | > 50000 nM | > 2000 nM | > 50 µM |
| COc1cc(N(C)CCN(C)C)c(NC(=O)/C=C\C(C)C)cc1Nc1ncc(C#N)c(-c2cn(C)c3ccc(F)cc23)n1 | 415 nM | 1130 nM | 1.2 | 185 nM | 360 nM | 2.84 µM |
| CCC/C=C\C(=O)Nc1cc(Nc2nccc(-c3cn(C)c4ccccc34)n2)c(OC)cc1N(C)CCN(C)C | 1500 nM | 1220 nM | 7.4 | 808 nM | 203 nM | 0.431 µM |
| C=CC(=O)Nc1cc(Nc2nccc(-c3cn(C)c4ccccc34)n2)c(OC)cc1N(C)CCN(C)C [OSIMERTINIB] |  | […] |  | 615 nM |  |  |
| C=CC(=O)Nc1cc(Nc2ncc(C#N)c(-c3cn(C)c4ccc(F)cc34)n2)c(OC)cc1N(C)CCN(C)C | > 2000 nM | 11400 nM |  | 9700 nM | > 2000 nM | 17.5 µM |
| COc1cc(N(C)CCN(C)C)c(NC(=O)/C=C\C(C)C)cc1Nc1ncc(C#N)c(-c2cn(C)c3ccccc23)n1 | 985 nM | 1110 nM | 4.5 | 1100 nM | 219 nM | 1.81 µM |
| C=C(F)C(=O)Nc1cc(Nc2nccc(-c3cn(C)c4ccccc34)n2)c(OC)cc1N(C)CCN(C)C | 65 nM | 4230 nM | 10.8 | 2460 nM | 6 nM | 3.79 µM |
| C=CC(=O)Nc1cc(Nc2nccc(-c3cn(C)c4ccc(F)cc34)n2)c(OC)cc1N(C)CCN(C)C | 8.7 nM | 254 nM | 124 | 329 nM | 0.07 nM | 0.429 µM |
